Bioassay records (PubChem)
CHO parental Ca = counter-screen: ATP calcium response change in parental CHO cells. 330,000 compounds, 0.63% hits. parental CHO-K1, ATP-induced calcium, Fluo-8 fluorescence. inhibition, % at 5.6 µM. AID 463079;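 active = inhibition above that plate's mean sample inhibition plus 3 SD, cut at about 26% in these data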
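Material: Parental CHO cells | Reagent: ATP | Compound dosing: Single nominal dose of 5.6 µM per compound | Detection: Intracellular calcium via Fluo-8 no-wash fluorescent dye | Read-out: % inhibition of ATP-induced calcium mobilization | Benchmarks: Low control ATP plus DMSO, high control DMSO only | Replicates: Singlicate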
V1R ag counter = V1a receptor agonism, counter-screen for OXTR agonists; activation, % at 3 µM; CHO-V1R cells, Fluo-8 calcium fluorescence, agonist mode; 0% DMSO, 100% 3 nM vasopressin; P37288; 320,000 compounds, 0.25% hits;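 active = activation above the mean activation of all tested compounds plus 3 SD, per screening run, cut at about 20% in these data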;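 note: signal is peak over basal fluorescence ratio across a 100 second FLIPR read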
OX1R antag-1 = OX1R (human) antagonism; inhibition, % at 6.6 µM; OX1R-expressing cells, FRET antagonist read-out; O43613; 330,000 compounds, 1.8% hits; in the data active = inhibition mostly above about 38%, no sharp cut-off; inactive = mostly below about 40%
OXTR potentiate = potentiators of human oxytocin receptor | AID 2445 | 320,000 compounds, 0.061% hits | activation, % at 3 µM | CHO-OTR cells, Fluo-8 calcium fluorescence, potentiator mode; 0% = oxytocin EC15, 100% = EC100 | P30559;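 active = activation above that plate's cutoff, the mean activation of tested compounds plus 3 SD, cut at about 6.6% in these data, passing the limit was not always enough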
Target sequence (P30559 whole entry, looked up): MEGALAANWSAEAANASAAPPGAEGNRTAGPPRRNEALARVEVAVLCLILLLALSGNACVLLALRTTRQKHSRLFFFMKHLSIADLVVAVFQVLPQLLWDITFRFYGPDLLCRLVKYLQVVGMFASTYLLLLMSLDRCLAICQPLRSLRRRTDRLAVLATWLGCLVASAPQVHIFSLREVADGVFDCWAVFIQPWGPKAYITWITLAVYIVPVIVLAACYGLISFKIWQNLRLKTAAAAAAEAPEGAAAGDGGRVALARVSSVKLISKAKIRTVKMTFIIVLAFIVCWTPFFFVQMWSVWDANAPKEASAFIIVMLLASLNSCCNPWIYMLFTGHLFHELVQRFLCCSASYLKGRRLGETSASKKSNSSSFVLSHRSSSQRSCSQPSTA
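System: human OTR in CHO cells; Also added: sub-maximal oxytocin, roughly EC15; Timing: compound 6 min at room temperature before oxytocin, 100 s read; Technique: Fluo-8 intracellular calcium fluorescence, ex 470-495, em 515-575 nm; Controls: oxytocin EC15 low and EC100 high; Replication: singlicate.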
OX1R antag-2 = human HCRTR1 antagonism; CHO/OX1R cells, Fluo-8 calcium fluorescence, orexin A; AID 434989; inhibition, % at 5 µM; 330,000 compounds, 0.43% hits;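 active = inhibition above its plate's threshold, mean inhibition of all tested compounds on the plate plus 3 SD, cut at about 37% in these data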
OXTR ag = human OXTR agonism | P30559 | CHO-OTR cells, Fluo-8 calcium fluorescence; normalized: DMSO 0%, oxytocin 100% | activation, % at 3 µM | 320,000 compounds, 0.32% hits;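 active = activation above the mean of all tested compounds plus 3 SD, cutoff set per screening run, cut at about 20% in these data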;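 note: peak over basal fluorescence ratio from a 100 s FLIPR kinetic read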
OX1R HTRF confirm = OX1R (human) antagonism, HTRF confirmed; shares compounds with OX1R antag-1; OX1R-expressing cells, HTRF antagonist assay; inhibition, % at 6.6 µM; 1,800 compounds, 49% hits; AID 492964; in the data active = inhibition above about 55%;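 note: CHO cells expressing OX1R stimulated with orexin A at about EC80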
CHO-K1 HTRF cnt = counter-screen: parental CHO-K1 HTRF response; shares compounds with OX1R antag-1; parental CHO-K1 cells, HTRF counterscreen; inhibition, % at 6.6 µM; 1,800 compounds, 48% hits; in the data active = inhibition above about 17%
A number is an active result. Sampled rows, rich in hits. Any-hit rate of the full collection: about 2.7%.

For Cc1nn2c(nc1=O)SCC(c1ccccc1)=N2 the results were CHO parental Ca inactive, V1R ag counter inactive, OX1R antag-1 145, OXTR potentiate inactive, OX1R antag-2 inactive, OXTR ag inactive, OX1R HTRF confirm inactive and CHO-K1 HTRF cnt 62.
CC[C@]1(C(=O)OC)[C@H]2C(=O)N(C)C(=O)[C@H]2[C@H]2CN(C)C(=NC3CCCCC3)N21 was read as CHO parental Ca inactive, OX1R antag-1 inactive and OX1R antag-2 inactive.
For COc1cccc(N2CCN(C(=O)CN3C(=O)NC(C)(c4ccc5ccccc5c4)C3=O)CC2)c1 (configuration not stated) the results were CHO parental Ca inactive, V1R ag counter inactive, OX1R antag-1 inactive, OXTR potentiate inactive, OX1R antag-2 inactive and OXTR ag inactive.
For CCCCCn1nc(C(=O)OCc2nc(N)nc(Nc3ccccc3)n2)c2ccccc2c1=O the results were CHO parental Ca inactive, V1R ag counter inactive, OX1R antag-1 inactive, OXTR potentiate inactive, OX1R antag-2 inactive and OXTR ag inactive.
`CCOCCCNc1ncnc2c1[nH]c1ccccc12` gave CHO parental Ca inactive, V1R ag counter inactive, OX1R antag-1 inactive, OXTR potentiate inactive, OX1R antag-2 inactive and OXTR ag inactive.
Screening CCCNC(=O)C(NS(=O)(=O)c1cccc2nsnc12)c1ccccc1 (configuration not stated) returned CHO parental Ca inactive, V1R ag counter inactive, OX1R antag-1 98, OXTR potentiate inactive, OX1R antag-2 inactive, OXTR ag inactive, OX1R HTRF confirm 64 and CHO-K1 HTRF cnt 36.
Cc1ccc(C(C)C)c(Oc2cnccn2)c1 was read as CHO parental Ca inactive, V1R ag counter inactive, OX1R antag-1 inactive, OXTR potentiate inactive, OX1R antag-2 inactive and OXTR ag inactive.
CCOC(=O)c1nn(-c2ccccc2)c(=O)c2c(N)scc12 was read as CHO parental Ca inactive, V1R ag counter inactive, OX1R antag-1 108, OXTR potentiate inactive, OX1R antag-2 inactive, OXTR ag inactive, OX1R HTRF confirm inactive and CHO-K1 HTRF cnt 17.
Screening CC(C)C(=O)Nc1ccc(NC(=O)c2cc3ccccc3o2)cc1 returned CHO parental Ca inactive, V1R ag counter inactive, OX1R antag-1 inactive, OXTR potentiate inactive, OX1R antag-2 inactive and OXTR ag inactive.
O=C(C[n+]1cnn(CC(=O)c2ccc(Cl)cc2Cl)c1)c1ccc([N+](=O)[O-])cc1 was read as CHO parental Ca inactive, V1R ag counter inactive, OX1R antag-1 inactive, OXTR potentiate inactive, OX1R antag-2 inactive and OXTR ag inactive.
Screening CCc1[nH]c(C(=O)O)c(C)c1C(=O)OC returned CHO parental Ca inactive, V1R ag counter inactive, OX1R antag-1 inactive, OXTR potentiate inactive, OX1R antag-2 inactive and OXTR ag inactive.
For Brc1cccc(-c2nnc(SCc3nc4ccccc4[nH]3)o2)c1 the results were CHO parental Ca inactive, V1R ag counter inactive, OX1R antag-1 80, OXTR potentiate inactive, OX1R antag-2 inactive, OXTR ag inactive, OX1R HTRF confirm inactive and CHO-K1 HTRF cnt inactive.
Screening CSc1nc2n(n1)C(c1cccs1)C1=C(CCCC1=O)N2 (configuration not stated) returned CHO parental Ca inactive, V1R ag counter inactive, OX1R antag-1 106, OXTR potentiate inactive, OX1R antag-2 inactive, OXTR ag inactive, OX1R HTRF confirm inactive and CHO-K1 HTRF cnt inactive.
Screening COc1cccc(/C=C/c2n[nH]c(=O)c(C#N)c2C)c1 returned CHO parental Ca inactive, V1R ag counter inactive, OX1R antag-1 inactive, OXTR potentiate inactive, OX1R antag-2 inactive and OXTR ag inactive.
`CN1C(=O)/C(=C2\SC(=S)N(C(CCC(=O)O)C(=O)O)C2=O)c2ccccc21` (configuration not stated) gave CHO parental Ca inactive, V1R ag counter inactive, OX1R antag-1 142, OXTR potentiate inactive, OX1R antag-2 inactive, OXTR ag inactive, OX1R HTRF confirm 57 and CHO-K1 HTRF cnt 102.
For Nc1nc2ccccc2n1/N=C/c1ccc([N+](=O)[O-])s1 the results were CHO parental Ca inactive, V1R ag counter inactive, OX1R antag-1 78, OXTR potentiate inactive, OX1R antag-2 inactive, OXTR ag inactive, OX1R HTRF confirm inactive and CHO-K1 HTRF cnt 27.
Screening O=C(COC(=O)CN1C(=O)C(=O)c2ccccc21)OCN1C(=O)c2ccccc2C1=O returned CHO parental Ca inactive, V1R ag counter inactive, OX1R antag-1 84, OXTR potentiate inactive, OX1R antag-2 inactive, OXTR ag inactive, OX1R HTRF confirm inactive and CHO-K1 HTRF cnt inactive.
COc1ccc(S(=O)(=O)Nc2ccc3c(c2)C(=O)N([C@H](C)CO)C[C@H](C)[C@@H](CN(C)C(=O)Nc2c(C)noc2C)O3)cc1 was read as CHO parental Ca inactive, V1R ag counter inactive, OX1R antag-1 inactive, OXTR potentiate inactive, OX1R antag-2 inactive and OXTR ag inactive.
`O=C1OCCN1/N=C/c1ccc([N+](=O)[O-])o1` gave CHO parental Ca inactive, V1R ag counter inactive, OX1R antag-1 79.2, OXTR potentiate inactive, OX1R antag-2 inactive, OXTR ag inactive, OX1R HTRF confirm 60.4 and CHO-K1 HTRF cnt 92.8.
Screening O=c1[nH]c2cc(NCCO)c([N+](=O)[O-])cc2[nH]1 returned CHO parental Ca inactive, V1R ag counter inactive, OX1R antag-1 166, OXTR potentiate inactive, OX1R antag-2 inactive, OXTR ag inactive, OX1R HTRF confirm 66 and CHO-K1 HTRF cnt 88.
CN(C)C(=O)CSc1cnc2ccccc2n1 was read as CHO parental Ca inactive, V1R ag counter inactive, OX1R antag-1 inactive, OXTR potentiate inactive, OX1R antag-2 inactive and OXTR ag inactive.
For O=C(CCNS(=O)(=O)c1cccc2nsnc12)N1CCc2ccccc21 the results were CHO parental Ca inactive, V1R ag counter inactive, OX1R antag-1 94.7, OXTR potentiate inactive, OX1R antag-2 inactive, OXTR ag inactive, OX1R HTRF confirm inactive and CHO-K1 HTRF cnt 21.6.
Screening COc1ccc(N2CCN(C(=O)CCS(=O)(=O)c3cccc4nsnc34)CC2)cc1 returned CHO parental Ca inactive, V1R ag counter inactive, OX1R antag-1 90.3, OXTR potentiate inactive, OX1R antag-2 inactive, OXTR ag inactive, OX1R HTRF confirm inactive and CHO-K1 HTRF cnt 48.2.
`CCc1cccc(C)c1NC(=O)C1CC(=O)N(C2CCCC2)C1` (configuration not stated) gave CHO parental Ca inactive, V1R ag counter inactive, OX1R antag-1 inactive, OXTR potentiate inactive, OX1R antag-2 inactive and OXTR ag inactive.
COC(=O)Nc1nn(-c2ccc(C)cc2)c(=O)c(C#N)c1C was read as CHO parental Ca inactive, V1R ag counter inactive, OX1R antag-1 137, OXTR potentiate inactive, OX1R antag-2 inactive, OXTR ag inactive, OX1R HTRF confirm 56 and CHO-K1 HTRF cnt 68.
